Read-outs that look alike come from different tables or passages of the source.
Legend:
[1] = rats; cited from earlier work
[2] = mice; cited from earlier work
[3] = from DMNs, rats; cited from earlier work
[4] = assay type: in vivo, Male Wistar rats; conditions: rats, i.v., LC-MS/MS
Summary of the method: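 Anaesthetised 10-week-old male Wistar rats (pentobarbital 50 mg/kg, 37°C) received test compound 5.0 mg/kg i.v. via jugular vein, in saline. DMN array applied to shaved abdomen (2.0 m/s, then 2.5 N for 1-3 min). 2 µL ISF drawn from pore at 15, 30, 45, 60, 75, 90, 120 min; femoral-vein plasma sampled. Positive-ESI LC-MS/MS quantification; mean ± SE, unpaired t-test.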

[5] = n = 4, cited from earlier work

For recombinant human growth hormone [rhGH], the “Bioavailability (BA) from the DMNs” value [1] is listed as 87.5%.
In the case of erythropoietin [EPO], the “Bioavailability (BA) from the DMNs” value [2] is listed as 82.1-99.4%.
In the case of insulin, the “Physiological availability (PA)” value [3] is given as 91.3-97.7%.
In the case of CN[C@H](CC(C)C)C(=O)N[C@H]1C(=O)N[C@@H](CC(N)=O)C(=O)N[C@H]2C(=O)N[C@H]3C(=O)N[C@H](C(=O)N[C@H](C(=O)O)c4cc(O)cc(O)c4-c4cc3ccc4O)[C@H](O)c3ccc(c(Cl)c3)Oc3cc2cc(c3O[C@@H]2O[C@H](CO)[C@@H](O)[C@H](O)[C@H]2O[C@H]2C[C@](C)(N)[C@H](O)[C@H](C)O2)Oc2ccc(cc2Cl)[C@H]1O [VCM, Vancomycin], the “Mean concentration of VCM in plasma compared with ISF, early phase” value ([4]; 30 min after administration) is listed as “higher than that in ISF”, the “Concentration of VCM in ISF compared with plasma, after 30 min” value ([4]; after 30 min) is listed as “higher than that in plasma” and the “AUC, ISF” value ([5]; ISF by ultrafiltration probe) is listed as 75300 ± 7700 ng·h/mL. For the same compound, the “Tmax (average), ISF” value ([5]; ISF by ultrafiltration probe) was 39.6 min, the “AUC, blood” value ([5]; blood) was 89800 ± 15700 ng·h/mL and the “Cmax in the blood” value ([5]; blood) was 80.2 ± 18.5 µg/mL.
In the case of low-molecular-weight heparin [LMWH], the “Physiological availability (PA)” value [3] is listed as 81.5-102.3%.

From paper PMC4829539 (International Journal of Medical Sciences, 2016)
